Source: article PMC11881275 (Malaria Journal, 2025)
“Also recorded” adds a separate entry of the source.

Key:
[1] = in silico predictions ref 77; cited from earlier work
[2] = system: P. falciparum W2 clone; experiment: In vitro antimalarial activity via the SYBR Green I assay; type: cell-based, Plasmodium falciparum
Summary of the method: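 Sorbitol-synchronized parasites in human O+ erythrocytes (0.5% parasitaemia, 2% haematocrit) received twofold dilutions of test compound, 1.56–200 µM final, in triplicate; artemisinin 170 nM was the control. Incubation was 72 h at 37 °C under 5% CO2/5% O2/90% N2. Cells were lysed in Tris/EDTA/saponin/Triton buffer with SYBR Green I, 30 min at 24 °C in the dark; ex 485/em 590 nm, uninfected-RBC blank subtracted. SI = HepG2 CC50 (MTT, 72 h) ÷ IC50.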

[3] = Cytotoxic activity via the MTT method; type: cell-based, human; conditions: human, HepG2 cells
[4] = system: human hepatocellular carcinoma cell line (HepG2); experiment: Cytotoxic activity via the MTT method; type: cell-based; conditions: highest concentration tested 500 µM
[5] = system: P. falciparum NF54 gametocytes (stages IV, V); experiment: Exflagellation-blocking bioassay; type: cell-based, Plasmodium falciparum; conditions: 1 µM; ≥ 75% high, 25 to 75% average, below 25% inactive
Summary of the method: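 Stage IV–V gametocytes were first checked for exflagellation (≥30 exflagellating microgametocytes per 1000 RBC). They were then exposed for 48 h to test compound at 1 µM in triplicate, with DMSO ≤0.5% and DHA 1 µM as controls. Exflagellation was induced in ookinete medium containing xanthurenic acid, 20 min at 24 °C, and counted by microscopy at 1000×. Inhibition ≥75% was classed active.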

Structure (SMILES) | Plasma protein binding [1] | SI (selectivity index) ([2]; CC50 HepG2 divided by IC50 W2) | IC50 ([2]; Plasmodium falciparum, W2, 72 h, read-out: IC50 W2) | CC50 at 72 h [3] | viability at 72 h, 500 µM [3] | Cytotoxicity to HepG2 cells (in words) [4] | Potential to block malaria transmission (classification) [5]
OC(c1cc(C(F)(F)F)nc2c(C(F)(F)F)cccc12)C1CCCCN1 (stereo not drawn) [mefloquine] | high plasm protein binding | – | – | – | – | – | –
CCN(CC)CCCC(C)Nc1ccnc2cc(Cl)ccc12 (stereo not drawn) [chloroquine] | high plasm protein binding | – | – | – | – | – | –
C[C@@H]1CC[C@H]2[C@@H](C)C(=O)O[C@@H]3O[C@@]4(C)CC[C@@H]1[C@]32OO4 [Artemisinin] | high plasm protein binding | ≥ 23,809 | 0.021 ± 0.004 µM | ≥ 500 µM | 100% | – | –
CC(=O)OCc1cn(-c2n[nH]c(C)n2)nn1 [Compound 13d, (1-(5-methyl-1H-1,2,4-triazol-3-yl)-1H-1,2,3-triazol-4-yl)methyl acetate] | – | – | – | ≥ 500 µM | 80% | non-cytotoxic; also recorded: no cytotoxicity | –
COc1cc(NC(C)CCCN)c2ncccc2c1 (stereo not drawn) [primaquine] | high plasm protein binding | – | – | – | – | – | –
CC(=O)OCc1cn(-c2n[nH]c(C(F)(F)F)n2)nn1 [Compound 14d, (1-(5-(trifluoromethyl)-1H-1,2,4-triazol-3-yl)-1H-1,2,3-triazol-4-yl)methyl acetate] | – | – | – | ≥ 500 µM | 93.4% | non-cytotoxic; also recorded: no cytotoxicity | high potential to block malaria transmission; also recorded: strong potential to block malaria transmission
